Converted amounts (≈) assume the structure as drawn. Blank lines part the entries; values can stand above or below the compound they belong to.
How the values were obtained:
[1] = molecular target: T1, Peroxisome proliferator-activated receptor gamma (Homo sapiens, UniProt P37231); assay: Compound was tested in vitro for inhibiting the 50% binding of Peroxisome proliferator activated receptor gamma; IA = Inactive
T1 sequence (P37231 whole entry): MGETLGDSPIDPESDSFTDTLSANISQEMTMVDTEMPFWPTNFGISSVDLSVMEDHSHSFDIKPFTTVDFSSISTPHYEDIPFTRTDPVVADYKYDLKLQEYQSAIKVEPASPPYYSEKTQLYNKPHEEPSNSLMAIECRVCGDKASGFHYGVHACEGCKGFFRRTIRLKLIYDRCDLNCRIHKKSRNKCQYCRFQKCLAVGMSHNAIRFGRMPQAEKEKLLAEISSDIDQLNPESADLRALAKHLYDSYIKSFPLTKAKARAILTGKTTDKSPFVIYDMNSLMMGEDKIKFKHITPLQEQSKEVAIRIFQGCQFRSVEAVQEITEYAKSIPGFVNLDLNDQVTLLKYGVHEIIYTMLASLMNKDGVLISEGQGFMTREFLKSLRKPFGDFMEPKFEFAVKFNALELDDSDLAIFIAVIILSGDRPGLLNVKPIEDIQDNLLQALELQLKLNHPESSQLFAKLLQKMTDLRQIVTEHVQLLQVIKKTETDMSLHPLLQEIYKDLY
How it was run: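 Competitive radioligand binding to PPARγ with [3H]BRL 49653 as the radioligand. […] It is converted to an apparent Ki by Ki = IC50/(1 + [L]/Kd), and results are given as pKi.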

[2] = molecular target: T1, Peroxisome proliferator-activated receptor gamma; assay: Compound was tested functionally in vitro for inducing 50% of the maximum alkaline phosphate activity (Transactivation) against Peroxisome proliferator activated receptor gamma; format: functional
[3] = molecular target: T2, Peroxisome proliferator-activated receptor alpha (Homo sapiens, UniProt Q07869); assay: Compound was tested in vitro for inhibiting the 50% binding of Peroxisome proliferator activated receptor alpha; format: functional
T2 sequence (Q07869 whole entry): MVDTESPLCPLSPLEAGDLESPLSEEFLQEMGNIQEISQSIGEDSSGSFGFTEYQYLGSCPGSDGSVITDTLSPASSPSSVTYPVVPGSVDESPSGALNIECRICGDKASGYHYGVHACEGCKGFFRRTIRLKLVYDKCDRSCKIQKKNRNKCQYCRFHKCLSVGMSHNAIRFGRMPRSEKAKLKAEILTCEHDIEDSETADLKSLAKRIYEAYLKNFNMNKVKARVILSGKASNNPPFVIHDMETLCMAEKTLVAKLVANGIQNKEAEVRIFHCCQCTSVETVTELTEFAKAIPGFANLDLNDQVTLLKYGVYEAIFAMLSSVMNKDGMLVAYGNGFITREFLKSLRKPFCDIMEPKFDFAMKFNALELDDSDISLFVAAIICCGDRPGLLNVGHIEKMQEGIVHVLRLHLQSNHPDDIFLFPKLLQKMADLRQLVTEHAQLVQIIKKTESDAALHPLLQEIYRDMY

[4] = molecular target: T2, Peroxisome proliferator-activated receptor alpha; assay: Tested in vitro for inhibiting the 50% binding of Peroxisome proliferator activated receptor alpha
[5] = molecular target: T2, Peroxisome proliferator-activated receptor alpha; assay: In vitro transactivation of Peroxisome proliferator activated receptor alpha.; format: functional
[6] = molecular target: T1, Peroxisome proliferator-activated receptor gamma; assay: Tested functionally in vitro for inducing 50% of the maximum alkaline phosphate activity (Transactivation) against Peroxisome proliferator activated receptor gamma; format: functional
[7] = molecular target: T1, Peroxisome proliferator-activated receptor gamma; assay: Inhibition by 50% of in vitro binding to Peroxisome proliferator activated receptor gamma
[8] = Solubility determined by equilibrating an excess of solid material in 500 microL of pH 7.4 phosphate buffer; format: physicochemical; conditions: read-out: S
How it was run: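 Samples are filtered (0.22 µm) and diluted in water/acetonitrile 60:40. The dissolved concentration is measured by reversed-phase HPLC on a phenyl column with 0.05% TFA water/acetonitrile (60:40), 1 mL/min, and UV detection at each compound's maximum. Results are in mg/mL.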

Ki [1]: 1170 nM
Compound: O=C(c1ccccc1)c1ccccc1N[C@@H](Cc1ccc(OCC2COCCOCCOCCO2)cc1)C(=O)O (stereo not given in full)

EC50 [2]: 191 nM | Ki [3]: 1410 nM
Compound: O=C(c1ccccc1)c1ccccc1N[C@@H](Cc1ccc(OCCOc2ccc(SCl)cc2)cc1)C(=O)O

Ki [4]: 2510 nM | EC50 [5]: > 10000 nM | EC50 [6]: 23.4 nM | Ki [7]: 2.63 nM
Compound: Cc1sc(N2CCN(S(C)(=O)=O)CC2)nc1CCOc1ccc(C[C@H](Nc2ccccc2C(=O)c2ccccc2)C(=O)O)cc1

Ki [4]: 174 nM | solubility thermodynamic [8]: 4 µg/mL (≈ 7.33 µM) | EC50 [5]: 661 nM
Compound: Cc1cc(-c2ccccc2)nn1CCOc1ccc(C[C@H](Nc2ccccc2C(=O)c2ccccc2)C(=O)O)cc1

Reference: ChEMBL document CHEMBL1131423, “N-(2-Benzoylphenyl)-L-tyrosine PPARgamma agonists. 2. Structure-activity relationship and optimization of the phenyl alkyl ether moiety” (J Med Chem, 1998)
